NPY-Y1 antag: antagonists of human neuropeptide Y receptor Y1; P25929; HEK293-CNG Y1 cells, membrane potential fluorescence; NPY at EC95, then isoproterenol; inhibition, % at 3.6 µM; hit rate 1% among 200,000;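 active means inhibition above the campaign mean inhibition of all tested compounds plus 3 SD, cut at about 20% in these data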;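 further: 0% = DMSO wells given NPY plus isoproterenol and 100% = isoproterenol alone without NPY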
Target sequence (P25929 whole entry, looked up): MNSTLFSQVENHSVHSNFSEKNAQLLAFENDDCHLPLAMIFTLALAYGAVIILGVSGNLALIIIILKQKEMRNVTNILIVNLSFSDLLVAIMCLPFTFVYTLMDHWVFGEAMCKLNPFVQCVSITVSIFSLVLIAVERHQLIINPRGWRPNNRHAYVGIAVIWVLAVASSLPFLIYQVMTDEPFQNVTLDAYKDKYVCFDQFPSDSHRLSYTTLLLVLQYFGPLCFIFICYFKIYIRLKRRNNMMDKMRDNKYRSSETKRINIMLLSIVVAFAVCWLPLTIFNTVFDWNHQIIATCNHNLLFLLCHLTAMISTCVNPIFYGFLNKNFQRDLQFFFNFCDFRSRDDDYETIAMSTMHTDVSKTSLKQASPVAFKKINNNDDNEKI
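Material: HEK293 Y1/CNG channel cell line; also added: NPY (25 nM), isoproterenol (1 µM), Ro 20-1724 (25 µM); doses: one concentration, 3.6 µM, in 0.4% DMSO; schedule: compound incubation 1 h at room temperature, readout 45 min post-stimulation; technique: membrane potential fluorescence; measure: fluorescence ratio normalized to % inhibition between controls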
Hsp70 activator: switches on Hsp70 transcription | HeLa Hsp70 promoter luciferase reporter, luminescence; scaled: vehicle 0, proteasome-inhibitor control 100% | hit rate 0.04% among 200,000 | AID 1203 | activation, % at 10 µM;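 active means activation above the mean across all tested compounds plus 3 SD, cutoff set per campaign, cut at about 5.5% in these data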;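 further: 100% = MG132 at 30 µM as the positive control and 0% = DMSO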
NPY-Y2 PAM-ag: potentiates or activates human NPY-Y2 receptor; cells expressing NPY-Y2, potentiator/agonist read-out; activation, % at 3.6 µM; hit rate 0.45% among 220,000; in the data active means activation above about 27%;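 further: cells stimulated with NPY near EC25 plus isoproterenol at EC100; 0% = vehicle plus submaximal agonist and 100% = vehicle plus saturating agonist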
Target sequence (P49146 whole entry, looked up): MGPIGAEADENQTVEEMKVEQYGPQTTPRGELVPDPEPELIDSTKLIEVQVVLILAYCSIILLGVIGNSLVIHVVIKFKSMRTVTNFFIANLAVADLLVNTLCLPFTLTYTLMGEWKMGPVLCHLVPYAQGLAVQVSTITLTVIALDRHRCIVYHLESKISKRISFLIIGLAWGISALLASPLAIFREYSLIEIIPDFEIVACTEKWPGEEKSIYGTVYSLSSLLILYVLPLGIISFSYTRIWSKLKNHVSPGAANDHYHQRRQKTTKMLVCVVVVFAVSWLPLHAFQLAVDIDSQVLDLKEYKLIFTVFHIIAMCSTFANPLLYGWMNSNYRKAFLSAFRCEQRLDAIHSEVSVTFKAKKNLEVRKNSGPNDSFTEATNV
NPY-Y1 PAM-ag: human NPY-Y1 potentiation or agonism, primary screen; P25929; activation, % at 3.6 µM; NPY-Y1 expressing cells, potentiator/agonist activation; hit rate 0.37% among 220,000; AID 1304; in the data active means activation above about 33%, passing the limit was not always enough;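 further: cells stimulated with NPY at EC10 then isoproterenol at EC100; 0% = low agonist plus stimulus and 100% = saturating agonist plus stimulus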
Wee1 stabilizer: human Wee1 degradation inhibition, primary screen. P30291. HeLa Luc-Wee1K328M stability, luciferase luminescence; 100% = proteasome inhibitor MG132 effect. reporter increase, % at 5 µM. hit rate 1.2% among 220,000. AID 1321;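 active means activation above the mean of all tested compounds plus 3 SD, set per screening run, cut at about 8.8% in these data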;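 further: cells exposed to compound for 20 h before luminescence read; 0% = DMSO alone and 100% = MG132 at 30 µM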
NPY-Y2 antag: NPY-Y2 (human) receptor antagonism. P49146. NPY-Y2 expressing cells, antagonist mode. inhibition, % at 2.7 µM. hit rate 0.99% among 140,000; in the data active means inhibition above about 17%;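 further: 0% = vehicle with agonist challenge and 100% = reference antagonist with challenge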
Wee1 degr conf: human Wee1 degradation inhibition, confirmation. shares compounds with Wee1 stabilizer. HeLa Luc-Wee1K328M degradation, luminescence; vehicle 0%, proteasome-blocked wells 100%. activation, % at 5 µM. hit rate 4% among 1,100; in the data active means activation above about 8.9%
Active calls of the source: *; / = not tested or not shown. An excerpt weighted towards active compounds, which were near 3% of everything screened.

SMILES | NPY-Y1 antag | Hsp70 activator | NPY-Y2 PAM-ag | NPY-Y1 PAM-ag | Wee1 stabilizer | NPY-Y2 antag | Wee1 degr conf
Cn1c(NC2CCCCC2)c(N=O)c(=O)n(C)c1=O | -3.7 | -0.1 | 5.1 | 3.4 | 2.2 | / | /
COc1ccc(/C=N/N2CCN(C3c4ccccc4-c4ccccc43)CC2)cc1O | -1.0 | -0.2 | 1.2 | -9.4 | -1.5 | 1.0 | /
CS(=O)(=O)c1ccc(C(=O)NCc2ccccc2F)cc1 | 4.0 | 0.1 | 6.0 | -10.2 | 1.4 | / | /
Cc1ccc2nc(N(CCCN(C)C)C(=O)c3cc4ccccc4oc3=O)sc2c1 | 3.6 | -0.3 | 5.9 | -3.3 | 15.3* | 4.9 | -1.7
C=C(C)COc1ccc(-c2[nH]ncc2Oc2ccc(OC)cc2)c(O)c1 | / | / | 10.1 | 10.0 | 18.0* | / | 3.8
COc1ccc(NC(=O)Nc2ccccc2SC)cc1 | -1.3 | 0.2 | -2.5 | 14.8 | 11.4* | / | 2.0
CCN(CC)C(=O)CSCc1cnn(-c2ccccc2)c1-n1cccc1 | 10.5 | -0.3 | 1.4 | 0.8 | 15.8* | 0.6 | 1.4
O=C(Nc1ccc(CN2CCS(=O)(=O)CC2)cc1)c1ccc(Cl)cc1 | / | / | -0.2 | 10.2 | 10.9* | / | -0.3
NC(=O)[C@@H]1CCCN1Cc1nc(-c2cccs2)no1 | -4.0 | 0.1 | -17.3 | 6.5 | 11.2* | / | -0.7
Clc1ccc(CSc2nnc(-c3ccncc3)o2)cc1 | 8.0 | -0.1 | -1.9 | -3.6 | -0.8 | 3.3 | /
O=C(Nc1ccc(F)cc1F)N1CCCN(c2ccc([N+](=O)[O-])cn2)CC1 | / | / | -7.6 | 8.3 | 0.0 | / | /
O=C(NCCCn1ccnc1)/C(=C/c1ccco1)NC(=O)c1ccco1 | / | / | 21.4 | 17.5 | -0.6 | / | /
COc1cc(C(C)=O)ccc1OC(=O)c1cc2cccc(OC)c2oc1=O | -0.5 | -0.5 | 10.2 | 15.5 | 53.3* | / | 2.8
CC[C@@H](C)C(NC(=O)OC(C)(C)C)c1cn([C@@H](CCCCNC(=O)OC(C)(C)C)C(=O)N2CCN(C(=O)OC(C)(C)C)CC2)nn1 (stereo not given in full) | -2.5 | 0.0 | 2.7 | 10.5 | 0.2 | / | /
COc1ccc(C(=O)C2CCCN(Cc3cccn3-c3nccs3)C2)cc1F (stereo not given) | 20.1 | -0.3 | -3.4 | -19.0 | -0.5 | / | /
COc1ccccc1C(CNC(=O)c1ccc(S(=O)(=O)NCc2ccco2)cc1)N(C)C (stereo not given) | 7.5 | 0.5 | 3.0 | 5.4 | -3.3 | 3.9 | /
CCN(CC)S(=O)(=O)c1cc(C(=O)N(C)CC(=O)Nc2ccc(Cl)cc2)ccc1Cl | -1.7 | -0.3 | 6.8 | -18.4 | 11.8* | 0.3 | 0.1
COc1ccc([N+](=O)[O-])cc1NC(=O)COC(=O)c1ccccn1 | -1.4 | -0.2 | 1.5 | -5.8 | 1.8 | / | /
CN(NS(=O)(=O)c1ccc(Br)cc1)c1nc(C(F)(F)F)nc2ccccc12 | 1.3 | 0.1 | 13.1 | -6.2 | -3.3 | / | /
COc1ccccc1CNC(=S)Nc1cc(C)ccc1C | 4.0 | 0.0 | -11.7 | -24.4 | -2.0 | / | /
CCOC(=O)CN(C(=O)COc1ccc2c(C)cc(=O)oc2c1)c1ccc(OCC)cc1 | 3.3 | 0.1 | 1.9 | -0.6 | 13.0* | / | 1.1
Cc1nn(C)c(C)c1/C=N/NC(=O)C(C)(C)Oc1ccc(Cl)cc1 | 0.2 | -0.3 | -0.7 | 7.0 | -1.9 | 1.2 | /
COc1ccc(N2CCN(CC(O)COc3ccc4c(c3)CCC4)CC2)cc1 (stereo not given) | 11.8 | -0.5 | -6.9 | 6.6 | 0.4 | 8.6 | /
Cn1nc(C(=O)Nc2cccc(C(F)(F)F)c2)ccc1=O | -5.2 | -0.2 | 4.3 | 11.4 | 11.4* | 5.0 | 1.0
Nc1ccc(S(=O)(=O)Nc2nc(-c3ccccc3)cc(-c3ccccc3)n2)cc1 | / | / | 16.6 | 20.7 | 1.1 | / | /
SMILES | NPY-Y1 antag | Hsp70 activator | NPY-Y2 PAM-ag | NPY-Y1 PAM-ag | Wee1 stabilizer | NPY-Y2 antag | Wee1 degr conf
CCOC(=O)CC(NC(=O)c1ccc(C)cc1)c1ccc(C)cc1 (stereo not given) | 6.7 | -0.5 | 0.1 | 17.6 | 14.4* | 2.2 | 2.3
CC(C)CCN1CCN(Cc2cc(F)ccc2-n2cccn2)CC1CCO (stereo not given) | 9.6 | -0.1 | -1.6 | -4.8 | -1.4 | / | /
O=c1c2[nH]c3ccc(F)cc3c2nc2n1CCCS2 | -3.1 | 0.3 | -5.1 | -5.6 | -4.4 | / | /
CC(C)(C)c1csc(NC(=O)c2ccc(Cl)s2)n1 | -0.5 | 0.7 | 10.1 | 9.6 | 8.5 | 2.0 | /
NNC(=O)COc1ccc(C(F)(F)F)cc1 | 2.2 | -0.2 | -11.7 | -5.5 | -2.8 | / | /
Cc1ccsc1/C=N/Nc1nc2ccccc2s1 | 1.2 | -0.2 | 20.1 | 6.2 | 14.1* | -0.6 | 6.3
CC1=C(C(=O)OCC2CCCO2)C(c2ccc(Cl)cc2)NC(=O)N1 (stereo not given) | 2.0 | -0.1 | -6.1 | -2.6 | 11.8* | / | 1.2
CC(C)N(C(=O)C(F)(F)F)C(C(=O)NC1CCCCC1)c1ccncc1 (stereo not given) | -4.7 | -0.2 | -4.3 | -9.9 | -2.5 | -0.1 | /
C=CCN(CC(=O)Nc1c(C)cccc1CC)C(=O)SCCC | 19.6 | 0.0 | -13.6 | -15.2 | -0.5 | 10.4 | /
Cc1cc(C)n(-c2nc3c(c(=O)[nH]c(=O)n3C)n2C(C)C)n1 | 2.8 | -0.5 | 13.1 | -18.8 | -0.9 | -0.5 | /
CCCCCNCc1cccc(Br)c1 | 3.8 | 0.0 | -13.9 | -11.1 | -2.9 | 10.3 | /
Cc1ccccc1OCc1csc(N)n1 | -0.7 | 0.5 | 1.0 | -10.0 | 15.8* | / | -0.5
COc1ccccc1N1CCN(CC(O)COc2ccc3c(C)cc(=O)oc3c2)CC1 (stereo not given) | 14.4 | -0.1 | -32.4 | -21.9 | 16.7* | 2.8 | -0.4
COc1ccc(Nc2nc(N)nc(CSc3nnc(N)s3)n2)cc1 | 0.1 | -0.2 | -11.7 | 9.1 | 1.3 | 4.2 | /
Cc1ccc(C)c(S(=O)(=O)N2CCN(CC(=O)Nc3sccc3C#N)CC2)c1 | 6.5 | -0.2 | -5.6 | -7.8 | 14.2* | 4.9 | 1.7
Cc1ccccc1CSc1nc(-c2ccccc2)cc(=O)[nH]1 | -2.0 | -0.3 | -17.3 | -1.6 | 0.6 | 8.9 | /
Cc1noc(C)c1S(=O)(=O)N1CCCC(C(=O)c2cccc(OC(C)C)c2)C1 (stereo not given) | 3.0 | -0.1 | -9.2 | 1.0 | -2.4 | / | /
COC(CNC(=O)c1ccc2nc(-c3cccs3)c(-c3cccs3)nc2c1)OC | 1.4 | -0.1 | 4.4 | 17.2 | 11.7* | 1.2 | 5.1
CNC(=O)c1c(Cl)cnn1-c1ccc(F)cc1 | 2.9 | 0.0 | 10.9 | 11.6 | 13.4* | / | 2.6
CC(=O)Nc1ccc(N2CCCCC2)cc1 | 5.4 | -0.1 | 8.8 | 9.0 | 11.9* | -0.5 | 2.0
Cc1cc(F)ccc1NC(=O)c1ccc(NS(=O)(=O)c2cc(C(C)(C)C)ccc2C)cc1 | 2.1 | -0.5 | -7.4 | 5.0 | 13.4* | -2.3 | 0.7
CN1N=C(C(=O)N2CCc3c([nH]c4ccccc34)C2c2ccccc2Cl)CCC1=O (stereo not given) | 1.2 | -0.1 | 3.3 | 3.4 | 11.8* | / | 1.9
N=c1c2c3c(sc2ncn1Cc1ccco1)CCCCC3 | 5.1 | 0.0 | 11.4 | -23.6 | 11.6* | 5.4 | -1.7

Source: PubChem
